From PubChem
UBC13 polyUb: blocks human UBC13 polyubiquitin chain formation; P61088; 330,000 tested, 0.47% active; inhibition, % at 20 µM; TR-FRET; in the data active = inhibition above about 45%, passing the limit was not always enough
Apaf1 inhib: inhibitors of human Apaf-1 apoptosome; O14727; reconstituted apoptosome caspase-3 activity, DEVD-Rh110 fluorescence; inhibition, % at 20 µM; 330,000 tested, 0.71% active; AID 489030; active = inhibition of at least 40% at 20 µM;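 note: plate controls were DMSO wells for no effect and DEVD-CHO caspase inhibitor wells for full effect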
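System: reconstituted apoptosome with Apaf-1, cytochrome c, caspase-9, procaspase-3, dATP; Signal: Rh110 fluorescence intensity; Schedule: 30 min compound preincubation, 50 min activation, room temperature; Reagent: cytochrome c trigger plus (Z-DEVD)2-Rh110 caspase-3 substrate.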
MEKK2mut PB1 HTS: signal of MEK5 binding to mutant human MEKK2 PB1 domain; bead flow cytometry, Alexa488-MEK5 binding to MEKK2 mutant; percent response, % at 10 µM; 290,000 tested, 0.35% active; AID 1530; in the data active = percent response above about 24%, passing the limit was not always enough
Pemphigus Ab inh: inhibitors of pemphigus antibody binding to human desmoglein-3 | P32926 | DSG3-coupled beads, scFv-anti-DSG3-GFP binding, flow cytometry; hits give low values | binding (percent of control), % at 10 µM | 310,000 tested, 0.48% active;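 active = binding more than 3 SD below its plate's average and above zero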;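 note: hits lower antibody fragment binding to DSG3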
Target sequence (P32926 whole entry, looked up, the tested form may be a part): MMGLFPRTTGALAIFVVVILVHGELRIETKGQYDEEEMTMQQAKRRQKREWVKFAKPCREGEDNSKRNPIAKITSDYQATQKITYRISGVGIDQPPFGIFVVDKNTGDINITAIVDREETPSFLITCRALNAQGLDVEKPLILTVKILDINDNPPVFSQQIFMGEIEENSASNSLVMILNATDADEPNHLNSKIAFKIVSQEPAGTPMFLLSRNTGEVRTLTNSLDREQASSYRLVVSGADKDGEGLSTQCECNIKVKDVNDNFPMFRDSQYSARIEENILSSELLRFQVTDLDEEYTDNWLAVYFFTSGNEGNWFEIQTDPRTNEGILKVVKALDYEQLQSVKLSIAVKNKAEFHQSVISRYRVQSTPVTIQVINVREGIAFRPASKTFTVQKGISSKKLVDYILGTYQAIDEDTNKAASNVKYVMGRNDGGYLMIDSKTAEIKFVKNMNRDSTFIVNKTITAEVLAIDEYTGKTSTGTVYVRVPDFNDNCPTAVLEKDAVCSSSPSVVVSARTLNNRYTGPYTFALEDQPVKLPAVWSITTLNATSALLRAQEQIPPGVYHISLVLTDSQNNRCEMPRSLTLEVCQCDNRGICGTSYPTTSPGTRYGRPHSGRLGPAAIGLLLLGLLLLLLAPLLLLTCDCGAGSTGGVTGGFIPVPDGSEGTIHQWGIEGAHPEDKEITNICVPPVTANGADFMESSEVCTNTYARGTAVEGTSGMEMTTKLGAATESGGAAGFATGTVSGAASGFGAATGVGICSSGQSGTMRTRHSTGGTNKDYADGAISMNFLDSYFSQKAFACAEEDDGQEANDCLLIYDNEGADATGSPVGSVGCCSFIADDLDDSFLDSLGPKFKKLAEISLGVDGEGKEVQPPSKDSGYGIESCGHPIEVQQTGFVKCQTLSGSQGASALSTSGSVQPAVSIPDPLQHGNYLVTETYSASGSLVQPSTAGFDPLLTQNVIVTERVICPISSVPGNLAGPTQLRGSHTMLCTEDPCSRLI
MEKK2wt PB1 HTS: raises or lowers MEK5 binding to wildtype human MEKK2 PB1 domain | binding response (% of control), % at 10 µM | Q9Y2U5 | 290,000 tested, 1.1% active | bead flow cytometry, Alexa488-MEK5 binding to MEKK2 WT; actives lie on both sides; in the data active = binding response below about 67% or above about 130%
MEKK3 PB1 HTS: MEKK3-MEK5 PB1 interaction, increase or decrease | Q99759 | bead-based flow cytometry, Alexa488-MEK5 binding to MEKK3; actives lie on both sides; 0 = blocked by unlabeled MEK5, 100 = vehicle | binding response (% of control), % at 10 µM | 290,000 tested, 1.4% active;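 active = binding response more than 3 SD above or below the average of its plate-row segment, actives on both sides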;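 note: Alexa488 bead fluorescence after subtracting the streptavidin-only scavenger bead signal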
Apaf-1 inh conf2: confirmation of Apaf-1 inhibitors | reconstituted apoptosome, caspase-3 DEVD-Rh110 fluorescence | shares compounds with Apaf1 inhib | AID 504614 | inhibition, % at 20 µM | 1,800 tested, 25% active;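 active = mean inhibition of at least 40% at 20 µM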;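 note: plate controls were DMSO wells for no effect and DEVD-CHO caspase inhibitor control wells for full effect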
Rh110 quench: interferes with Rh110 fluorescence, flagging false Apaf-1 inhibitors | activation (fluorescence interference), % at 20 µM | shares compounds with Apaf1 inhib | 1,800 tested, under 10 active | Rh110 fluorescence interference, quenched caspase reaction;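 active = signal rise of 40% or more at 20 µM, treated as a fluorescence artifact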
* hit, by the source's call; u = inconclusive; x = not tested or not shown. Hits are enriched below; roughly 3.2% of the tested compounds scored in any of these assays.

SMILES	UBC13 polyUb	Apaf1 inhib	MEKK2mut PB1 HTS	Pemphigus Ab inh	MEKK2wt PB1 HTS	MEKK3 PB1 HTS	Apaf-1 inh conf2	Rh110 quench
CCN(CC)c1ccc2c(O)cc(=O)oc2c1	-8.8	-2.0	-7.0	107.3	92.0	102.0	x	x
Cc1ccc(CNC(=O)CCS(=O)(=O)c2ccc3c(c2)CC(C)N3C(=O)C2CC2)cc1 (stereo unspecified)	2.4	-7.0	3.0	97.1	99.0	97.0	x	x
O=C(O)c1cccc(NC(=O)c2cccc(S(=O)(=O)N3CCc4ccccc43)c2)c1	-5.7	-2.6	2.0	101.6	105.0	104.0	x	x
O=C(CNc1cccc2ccccc12)N/N=C/C(Br)=C/c1ccccc1	-50.9	64.9*	1.0	88.2	99.0	108.0	2.0	7.1
CCCC1=Nc2cc(C(=O)NCCCOCC)ccc2Sc2ccccc21	-0.9	45.4*	1.0	x	100.0	100.0	2.6	-0.9
CCN(CC)c1ccc(/C=N/NC(=O)c2nnn(-c3nonc3N)c2CN(C)C2CCCCC2)cc1	x	x	x	99.2	x	x	x	x
COC(=O)c1ccc(N)cc1O	2.9	10.5	7.0	u	111.0	108.0	x	x
C[C@@H]1COC(=O)[C@@H](Cc2ccc(F)cc2)C/C=C\C[C@@H](CC(=O)N[C@H](CO)Cc2ccccc2)C(=O)N1	-12.0	6.0	x	98.6	x	x	x	x
CC(=O)c1cc(O)c2ccccc2c1O	-40.8	58.0*	3.0	111.4	93.0	96.0	10.7	2.6
O=C(Nc1ccccn1)c1ccc2ccccc2c1O	-1.0	45.2*	6.0	98.5	105.0	104.0	4.8	6.7
Cc1ccc([C@@H]2C[C@H]3[C@@H](CN2S(=O)(=O)c2ccc(C)cc2)C(=O)C[C@@H](c2ccc(Cl)cc2)N3S(=O)(=O)c2ccccc2C)cc1	x	x	x	95.4	x	x	x	x
N#Cc1ccc(C23CC4(C2)[C@H](CN(Cc2ccc(-c5ccccc5)cc2)[C@@H]4c2ccccc2)C3c2ccc(C(F)(F)F)cc2)cc1 (stereo partly specified)	-0.4	44.8*	5.0	x	106.0	103.0	4.5	8.4
Oc1ccc(NCc2ccccc2OCc2ccccc2)cc1	4.7	89.5*	-1.0	121.6	92.0	97.0	18.3	5.6
Nc1ccc(NC(=O)NC2CCCCC2)cc1	0.4	-0.4	-6.0	112.6	94.0	99.0	x	x
CC(C(=O)NC(=O)NC1CCCCC1)N(C)CC(=O)Nc1ccc(F)c(F)c1F (stereo unspecified)	-3.5	46.2*	x	100.1	x	x	13.5	6.9
NC(=O)CC1Nc2cccc3cccc(c23)NC1=O (stereo unspecified)	-38.9	98.0*	4.0	103.6	101.0	100.0	19.6	2.4
COC(=O)/C=C1\C(=O)N(c2nc3ccc(OC)cc3s2)C(=S)N1c1ccc(F)cc1	-23.6	-2.3	x	x	x	x	x	x
CC1(C)Oc2c(ccc(O)c2CN2CCOCC2)C2=C1CCCC2	x	x	x	85.1	x	x	x	x
Cc1cc2cc(C(c3nnnn3Cc3ccco3)N3CCc4ccccc4C3)c(=O)[nH]c2cc1C (stereo unspecified)	-6.6	40.9*	3.0	102.3	94.0	104.0	23.6	10.4
N#Cc1nc(-c2ccco2)oc1N1CCc2ccccc2C1	3.0	51.7*	2.0	101.9	103.0	103.0	24.7	21.3
CCCN(CC(=O)Nc1ccccc1C)C(=O)C1CC(=O)N(c2ccccc2C(C)CC)C1 (stereo unspecified)	14.6	48.1*	x	94.8	x	x	33.0	3.6
